Laboratory results published in ChEMBL document CHEMBL1811786, “Identification of MK-5710 ((8aS)-8a-methyl-1,3-dioxo-2-[(1S,2R)-2-phenylcyclo- propyl]-N-(1-phenyl-1H-pyrazol-5-yl)hexahydro-imidazo[1,5-a]pyrazine-7(1H)-carboxamide), a potent smoothened antagonist for use in Hedgehog pathway dependent malignancies, part 2” (Bioorg Med Chem Lett, 2011).

Columns and labels:
[1] = Oral bioavailability in rat; type: ADME, organism-based; details: in vivo
Protein smoothened [2] = biological target: T1, Protein smoothened (Homo sapiens, UniProt Q99835); assay: Displacement of BODIPY-cyclopamine from human Smo expressed in HEK293 cells in presence of 20% normal human serum; type: cell-based
T1 sequence (Q99835 whole entry): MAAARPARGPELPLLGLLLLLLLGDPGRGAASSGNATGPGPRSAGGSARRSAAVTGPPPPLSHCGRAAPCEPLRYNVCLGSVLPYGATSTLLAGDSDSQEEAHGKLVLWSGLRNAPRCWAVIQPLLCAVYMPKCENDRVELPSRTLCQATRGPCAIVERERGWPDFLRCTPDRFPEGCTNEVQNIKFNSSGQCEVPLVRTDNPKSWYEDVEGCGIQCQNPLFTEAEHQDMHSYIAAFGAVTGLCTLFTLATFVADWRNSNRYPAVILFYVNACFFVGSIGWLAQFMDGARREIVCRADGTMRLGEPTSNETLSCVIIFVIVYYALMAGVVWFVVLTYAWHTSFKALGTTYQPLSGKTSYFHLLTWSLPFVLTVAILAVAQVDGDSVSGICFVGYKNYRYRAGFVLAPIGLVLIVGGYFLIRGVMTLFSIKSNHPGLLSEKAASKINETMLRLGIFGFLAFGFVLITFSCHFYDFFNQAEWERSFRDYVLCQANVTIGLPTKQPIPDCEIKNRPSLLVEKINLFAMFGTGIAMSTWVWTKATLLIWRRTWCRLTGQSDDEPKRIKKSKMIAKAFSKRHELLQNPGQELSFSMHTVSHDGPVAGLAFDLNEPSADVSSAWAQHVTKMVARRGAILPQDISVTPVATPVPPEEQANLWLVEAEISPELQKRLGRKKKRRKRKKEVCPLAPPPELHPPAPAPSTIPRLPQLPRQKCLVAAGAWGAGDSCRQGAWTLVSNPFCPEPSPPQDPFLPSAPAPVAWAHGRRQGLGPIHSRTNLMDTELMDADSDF
How it was run: (§1)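 Competition binding: displacement of fluorescently labeled bodipy-cyclopamine from recombinant human Smo expressed in HEK-293 cells. Run in 2% fetal calf serum and, separately, in 20% normal human serum. IC50 values are means of at least five experiments.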

[3] = Half life in rat; type: ADME, organism-based; details: in vivo
Rattus norvegicus = species on record: Rattus norvegicus; assay: Clearance in rat; type: ADME, organism-based; details: in vivo
Protein smoothened [4] = biological target: T1, Protein smoothened; assay: Displacement of BODIPY-cyclopamine from human Smo expressed in HEK293 cells in presence of 2% fetal calf serum; type: cell-based; how it was run: as §1
[5] = Volume of distribution at steady state in rat; type: ADME, organism-based; details: in vivo, read-out: Vdss
Canis familiaris = species on record: Canis familiaris; assay: Clearance in dog; type: ADME, organism-based, Canis lupus familiaris; details: in vivo
[6] = Half life in dog; type: ADME, organism-based, Canis lupus familiaris; details: in vivo
[7] = Volume of distribution at steady state in dog; type: ADME, organism-based, Canis lupus familiaris; details: in vivo, read-out: Vdss

SMILES	bioavailability [1]	IC50 (Protein smoothened [2])	half-life [3]	clearance (Rattus norvegicus)	IC50 (Protein smoothened [4])	Vd [5]	clearance (Canis familiaris)	half-life [6]	Vd [7]
O=C(Nc1cccnc1-c1ccccc1)N1CCN2C(=O)N([C@H]3C[C@@H]3c3ccccc3)C(=O)[C@@H]2C1	31%	12 nM	4.9 h	54 mL/min/kg	12 nM	6.7 L/kg			
C[C@@]12CN(C(=O)Nc3ccccc3-c3ccccc3)CCN1C(=O)N([C@H]1C[C@@H]1c1ccccc1)C2=O		60 nM			19 nM				
N#Cc1cccc(-c2ncccc2NC(=O)N2CCN3C(=O)N([C@H]4C[C@@H]4c4ccccc4)C(=O)[C@@H]3C2)c1	43%	22 nM	3.8 h	48 mL/min/kg	16 nM	6 L/kg			
O=C(Nc1cccnc1-c1cccc(Cl)c1)N1CCN2C(=O)N([C@H]3C[C@@H]3c3ccccc3)C(=O)[C@@H]2C1		15 nM	1.3 h	54 mL/min/kg	4 nM	4.1 L/kg			
O=C(Nc1c(Cl)cc(F)cc1Cl)N1CCN2C(=O)N([C@H]3C[C@@H]3c3ccccc3)C(=O)[C@@H]2C1		520 nM			180 nM				
O=C(Nc1ccccc1-c1ccccc1)N1CCN2C(=O)N(C3CC3c3ccccc3)C(=O)C2C1 (stereo in doubt; 6)					35 nM				
C[C@]12CN(C(=O)Nc3ccccc3-c3ccccc3)CCN1C(=O)N([C@H]1C[C@@H]1c1ccccc1)C2=O		1600 nM			1200 nM				
O=C(Nc1cccc(Cl)c1Cl)N1CCN2C(=O)N([C@H]3C[C@@H]3c3ccccc3)C(=O)[C@H]2C1					650 nM				
O=C(Nc1ccnn1-c1cccc(Cl)c1)N1CCN2C(=O)N([C@H]3C[C@@H]3c3ccccc3)C(=O)[C@@H]2C1		32 nM			18 nM				
O=C(Nc1cccc(Cl)c1Cl)N1CCN2C(=O)N([C@@H]3C[C@H]3c3ccccc3)C(=O)[C@@H]2C1					670 nM				
O=C(Nc1ccccc1-c1ccccc1)N1CCN2C(=O)N(C3CC3c3ccccc3)C(=O)C2C1 (stereo in doubt; 5)					95 nM				
O=C(Nc1cccc(Cl)c1Cl)N1CCN2C(=O)N([C@@H]3C[C@H]3c3ccccc3)C(=O)[C@H]2C1					1700 nM				
O=C(Nc1ccnn1-c1cccc(F)c1)N1CCN2C(=O)N([C@H]3C[C@@H]3c3ccccc3)C(=O)[C@@H]2C1		9 nM			7 nM				
O=C(Nc1ccccc1-c1ccccc1)N1CCN2C(=O)N(C3CC3c3ccccc3)C(=O)C2C1 (stereo in doubt; 3)					48 nM				
CS(=O)(=O)c1cc(Cl)c(NC(=O)N2CCN3C(=O)N([C@H]4C[C@@H]4c4ccccc4)C(=O)[C@@H]3C2)c(Cl)c1	74%	68 nM	3.2 h	5 mL/min/kg	42 nM	0.6 L/kg	1.7 mL/min/kg	1 h	0.3 L/kg
N#Cc1cc(Cl)c(NC(=O)N2CCN3C(=O)N([C@H]4C[C@@H]4c4ccccc4)C(=O)[C@@H]3C2)c(Cl)c1	56%	450 nM	5.4 h	2 mL/min/kg	100 nM	0.5 L/kg			
O=C(Nc1cccnc1-c1ccsc1)N1CCN2C(=O)N([C@H]3C[C@@H]3c3ccccc3)C(=O)[C@@H]2C1	41%	42 nM	10 h	58 mL/min/kg	21 nM	10 L/kg	7.6 mL/min/kg	3.1 h	1 L/kg
CN(C)C(=O)c1cc(Cl)c(NC(=O)N2CCN3C(=O)N([C@H]4C[C@@H]4c4ccccc4)C(=O)[C@@H]3C2)c(Cl)c1		120 nM	0.6 h	41 mL/min/kg	77 nM	2.1 L/kg			
